Laboratory results reported in ChEMBL document CHEMBL2203205 (Eur J Med Chem, 2012).
pIC50: −log10 of the molar value.

Key:
[1] = molecular target: T1, Alpha-2B adrenergic receptor (Homo sapiens, UniProt P18089); assay: Inhibition of alpha2B adrenergic receptor
T1 sequence (P18089 whole entry): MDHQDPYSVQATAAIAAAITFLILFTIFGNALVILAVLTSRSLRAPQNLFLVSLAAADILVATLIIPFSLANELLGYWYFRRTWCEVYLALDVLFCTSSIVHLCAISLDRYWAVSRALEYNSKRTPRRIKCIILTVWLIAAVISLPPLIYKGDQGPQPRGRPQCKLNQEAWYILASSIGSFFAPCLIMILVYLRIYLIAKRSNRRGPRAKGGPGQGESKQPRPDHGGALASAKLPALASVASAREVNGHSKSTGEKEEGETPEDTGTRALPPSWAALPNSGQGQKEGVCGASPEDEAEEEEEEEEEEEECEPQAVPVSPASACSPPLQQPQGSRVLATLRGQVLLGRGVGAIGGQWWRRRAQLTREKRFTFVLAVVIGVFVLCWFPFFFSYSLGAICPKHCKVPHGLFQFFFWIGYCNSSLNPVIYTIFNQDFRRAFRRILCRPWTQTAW
In short: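 Binding assay from a broad screen, with a reference compound tested concurrently. Specific binding was total minus nonspecific binding (excess unlabelled ligand). IC50 and Hill coefficient came from non-linear regression of competition curves using mean replicate values.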

[2] = molecular target: T2, Muscarinic acetylcholine receptor M1 (Homo sapiens, UniProt P11229); assay: Inhibition of muscarinic M1 receptor
T2 sequence (P11229 whole entry): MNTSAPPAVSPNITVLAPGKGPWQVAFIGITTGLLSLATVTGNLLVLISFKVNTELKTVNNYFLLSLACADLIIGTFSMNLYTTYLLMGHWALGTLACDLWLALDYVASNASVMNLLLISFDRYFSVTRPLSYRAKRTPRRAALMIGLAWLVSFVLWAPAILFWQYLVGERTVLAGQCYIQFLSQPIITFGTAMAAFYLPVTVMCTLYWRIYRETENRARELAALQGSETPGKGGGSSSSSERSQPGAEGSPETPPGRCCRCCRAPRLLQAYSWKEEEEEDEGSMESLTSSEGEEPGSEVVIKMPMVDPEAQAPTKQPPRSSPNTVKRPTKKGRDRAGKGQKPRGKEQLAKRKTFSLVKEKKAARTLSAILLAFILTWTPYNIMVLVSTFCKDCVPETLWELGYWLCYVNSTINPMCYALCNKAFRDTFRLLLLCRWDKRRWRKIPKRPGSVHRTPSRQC
In short: (§1)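 Radioligand competition binding, run first as a single-concentration broad screen at […], then as concentration-response for follow-up targets, with the reference compound tested in parallel. Specific binding is total minus binding in excess unlabelled ligand, expressed as % of control specific binding. IC50 and Hill coefficient come from non-linear Hill-equation regression of competition curves built from mean replicate values.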

[3] = molecular target: 5-hydroxytryptamine receptor 1B (Homo sapiens, UniProt P28222); assay: Inhibition of 5HT1B receptor; in short: as §1
[4] = molecular target: Voltage-gated inwardly rectifying potassium channel KCNH2 (Homo sapiens, UniProt Q12809); assay: Inhibition of human recombinant ERG expressed in HEK293 cells after 5 to 10 mins by conventional whole-cell patch clamp assay; assay type: cell-based
In short: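 Conventional whole-cell patch clamp on HEK-293 cells stably expressing hERG, cultured 1–7 days in DMEM/GlutaMax-1 + 10% FBS on collagen-coated dishes. Holding potential was −80 mV. Compound was superfused 5–10 min per concentration at rt (22–24 °C). Tail current amplitude was measured before and after superfusion. IC50 came from a logistic fit of the concentration-response.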

[5] = molecular target: T3, Alpha-1D adrenergic receptor (Homo sapiens, UniProt P25100); assay: Inhibition of alpha1D adrenergic receptor; in short: as §1
T3 sequence (P25100 whole entry): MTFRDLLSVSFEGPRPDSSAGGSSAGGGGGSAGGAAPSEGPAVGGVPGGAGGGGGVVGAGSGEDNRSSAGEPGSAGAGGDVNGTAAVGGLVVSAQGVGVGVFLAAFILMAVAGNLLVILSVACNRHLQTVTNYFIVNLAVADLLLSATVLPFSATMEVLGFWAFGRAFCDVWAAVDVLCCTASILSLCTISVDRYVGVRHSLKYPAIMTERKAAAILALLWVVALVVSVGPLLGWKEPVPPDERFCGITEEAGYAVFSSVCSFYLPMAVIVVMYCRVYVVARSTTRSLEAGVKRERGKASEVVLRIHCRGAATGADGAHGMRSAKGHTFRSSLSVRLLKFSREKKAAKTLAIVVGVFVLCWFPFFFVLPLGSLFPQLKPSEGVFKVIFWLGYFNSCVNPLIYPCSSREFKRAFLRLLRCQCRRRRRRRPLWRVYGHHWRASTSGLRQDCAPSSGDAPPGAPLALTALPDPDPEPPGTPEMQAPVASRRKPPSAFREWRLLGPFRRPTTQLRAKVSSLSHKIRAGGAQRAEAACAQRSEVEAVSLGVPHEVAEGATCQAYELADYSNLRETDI

[6] = Clearance in Sprague-Dawley rat at 3 mg/kg, iv; assay type: ADME, organism-based; design: dose 3 mg/kg, route intravenous; settings: in vivo
In short: (§2)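 Male Sprague-Dawley rats dosed intravenously (3 mg/kg) and orally (10 mg/kg). PK parameters came from non-compartmental analysis of plasma concentration vs time curves.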

[7] = Volume of distribution at steady state in Sprague-Dawley rat at 3 mg/kg, iv; assay type: ADME, organism-based; design: dose 3 mg/kg, route intravenous; settings: in vivo, read-out: Vdss; in short: as §2
[8] = molecular target: T4, Alpha-1B adrenergic receptor (Homo sapiens, UniProt P35368); assay: Inhibition of alpha1B adrenergic receptor; in short: as §1
T4 sequence (P35368 whole entry): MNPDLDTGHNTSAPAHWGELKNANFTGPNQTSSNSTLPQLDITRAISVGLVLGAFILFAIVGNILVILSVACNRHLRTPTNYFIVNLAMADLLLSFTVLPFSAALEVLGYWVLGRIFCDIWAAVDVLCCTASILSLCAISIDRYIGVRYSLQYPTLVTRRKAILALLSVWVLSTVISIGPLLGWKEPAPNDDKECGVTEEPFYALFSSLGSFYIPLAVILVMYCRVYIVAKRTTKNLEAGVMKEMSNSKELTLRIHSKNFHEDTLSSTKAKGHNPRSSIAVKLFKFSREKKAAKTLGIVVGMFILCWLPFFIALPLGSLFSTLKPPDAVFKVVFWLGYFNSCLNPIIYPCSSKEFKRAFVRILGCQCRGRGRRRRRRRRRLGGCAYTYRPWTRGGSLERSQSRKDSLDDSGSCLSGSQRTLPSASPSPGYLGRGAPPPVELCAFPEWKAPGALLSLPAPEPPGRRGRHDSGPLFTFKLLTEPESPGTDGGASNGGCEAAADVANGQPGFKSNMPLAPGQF

Chain of 5-hydroxytryptamine receptor 1B (P28222 whole entry): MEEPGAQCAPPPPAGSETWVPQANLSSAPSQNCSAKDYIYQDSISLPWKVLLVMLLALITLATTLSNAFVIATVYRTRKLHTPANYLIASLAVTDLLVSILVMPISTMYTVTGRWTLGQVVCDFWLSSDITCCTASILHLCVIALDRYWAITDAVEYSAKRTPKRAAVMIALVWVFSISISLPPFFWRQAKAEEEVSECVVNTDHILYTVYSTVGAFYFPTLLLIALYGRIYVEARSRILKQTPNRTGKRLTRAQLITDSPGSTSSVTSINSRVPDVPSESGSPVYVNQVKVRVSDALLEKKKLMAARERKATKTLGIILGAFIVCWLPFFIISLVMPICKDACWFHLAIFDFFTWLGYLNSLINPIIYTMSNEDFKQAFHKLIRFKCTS
Chain of Voltage-gated inwardly rectifying potassium channel KCNH2 (Q12809 whole entry, the tested form may be a part): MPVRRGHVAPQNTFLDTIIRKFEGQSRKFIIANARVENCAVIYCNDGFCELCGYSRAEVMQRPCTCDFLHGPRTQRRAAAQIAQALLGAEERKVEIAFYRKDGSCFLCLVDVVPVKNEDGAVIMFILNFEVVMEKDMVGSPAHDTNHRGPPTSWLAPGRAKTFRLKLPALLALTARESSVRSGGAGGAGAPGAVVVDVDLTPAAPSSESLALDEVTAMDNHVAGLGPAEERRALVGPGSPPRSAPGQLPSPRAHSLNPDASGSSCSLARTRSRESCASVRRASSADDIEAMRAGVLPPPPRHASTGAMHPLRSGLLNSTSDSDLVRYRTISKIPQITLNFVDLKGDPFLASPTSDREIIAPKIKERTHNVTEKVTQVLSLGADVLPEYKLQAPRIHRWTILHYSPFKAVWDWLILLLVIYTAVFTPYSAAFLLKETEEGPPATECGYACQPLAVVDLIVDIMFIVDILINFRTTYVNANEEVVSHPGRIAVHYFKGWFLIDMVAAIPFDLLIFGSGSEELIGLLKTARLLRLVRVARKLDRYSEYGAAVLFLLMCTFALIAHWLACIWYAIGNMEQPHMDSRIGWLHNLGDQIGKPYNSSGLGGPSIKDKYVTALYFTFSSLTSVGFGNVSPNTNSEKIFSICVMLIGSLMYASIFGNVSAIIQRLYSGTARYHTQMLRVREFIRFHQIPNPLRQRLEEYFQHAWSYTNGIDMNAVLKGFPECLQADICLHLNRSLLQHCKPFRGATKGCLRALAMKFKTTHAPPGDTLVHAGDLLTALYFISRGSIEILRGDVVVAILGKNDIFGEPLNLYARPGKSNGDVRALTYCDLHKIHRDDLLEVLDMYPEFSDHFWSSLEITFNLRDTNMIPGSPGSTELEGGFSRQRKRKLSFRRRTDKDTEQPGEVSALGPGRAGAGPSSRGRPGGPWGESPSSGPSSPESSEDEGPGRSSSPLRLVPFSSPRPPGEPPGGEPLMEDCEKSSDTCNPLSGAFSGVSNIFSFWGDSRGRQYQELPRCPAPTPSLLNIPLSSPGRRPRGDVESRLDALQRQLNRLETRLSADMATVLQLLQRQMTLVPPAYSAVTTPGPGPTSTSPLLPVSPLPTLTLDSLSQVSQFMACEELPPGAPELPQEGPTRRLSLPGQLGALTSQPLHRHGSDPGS

Work on `N=C(Nc1ccc2c(c1)CCN2C1CCNCC1)c1cccs1` yielded a pIC50 [1] of 4.49, a pIC50 [2] of 5.07 and a pIC50 [3] of 5.66. It also gave a pIC50 [4] of less than 4.00, a pIC50 [5] of 5.66 and a clearance [6] of 420 mL/min/kg. It also gave a Vd [7] of 330 L/kg and a pIC50 [8] of 5.74.
